From ChEMBL document CHEMBL1126792, “Structure-activity relationships of beta-D-(2S,5R)- and alpha-D-(2S,5S)-1,3-oxathiolanyl nucleosides as potential anti-HIV agents” (J Med Chem, 1993)

What was measured:
[1] = tested on: Human immunodeficiency virus 1; assay: Inhibition of cell growth against HIV-1 infected PBM (Human peripheral blood mononuclear) cells; assay type: functional, organism-based
Outline: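 Growth of human PBM cells measured in cytotoxicity assay; IC50 = concentration giving 50% inhibition of cell growth; mean of triplicate values, calculated by the median method.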

Vero = assay: Inhibition of cell growth in vero cells; assay type: functional, cell-based; conditions: Chlorocebus sabaeus
Outline: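 Vero cell cytotoxicity assay; IC50 = concentration giving 50% inhibition of cell growth; mean of triplicate values, calculated by the median method.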

[2] = tested on: Human immunodeficiency virus 1; assay: Concentration required for antiviral activity in PBMC (human peripheral blood mononuclear cells) infected with HIV-1 strain LAV; assay type: functional, organism-based; conditions: Human immunodeficiency virus 1, PBMC
Outline: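 Human PBM cells infected with HIV-1 strain LAV. EC50 is the concentration giving 50% inhibition of virus production, measured as reverse transcriptase (RT) levels in culture supernatant. Values are the mean of triplicates, calculated by the median method.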

Which IC50 [1] does the source give for `O=c1[nH]c(=O)n([C@H]2CS[C@@H](CO)O2)cc1F` here?
Its IC50 is > 100 µM.

And the IC50 (Vero)?
Its IC50 is > 100 µM.

What about the EC50 [2] of the same compound?
Its EC50 is 6300 nM.

Which results are given for `Nc1nc(=O)n([C@H]2CS[C@@H](CO)O2)cc1Br`?
IC50 [1]: > 100 µM; IC50 (Vero): > 100 µM; EC50 [2]: 12 nM

With `OC[C@H]1O[C@H](n2cnc3c(O)ncnc32)CS1` as the compound, how does the IC50 [1] read?
The IC50 was > 100 µM.

And the IC50 (Vero)?
Its IC50 is > 100 µM.

What about the EC50 [2] of the same compound?
Its EC50 is > 100000 nM.

What does the source list for `Cc1cn([C@@H]2CS[C@@H](CO)O2)c(=O)[nH]c1=O`?
IC50 [1]: > 100 µM; IC50 (Vero): > 100 µM; EC50 [2]: > 100000 nM

With `Cc1cn([C@H]2C[C@H](N=[N+]=[N-])[C@@H](CO)O2)c(=O)[nH]c1=O` [ZIDOVUDINE] as the compound, how does the IC50 [1] read?
Its IC50 is > 100 µM.

And the IC50 (Vero)?
Its IC50 is > 100 µM.

What about the EC50 [2] of the same compound?
Its EC50 is 4 nM.

What does the source list for `O=c1[nH]c(=O)n([C@H]2CS[C@@H](CO)O2)cc1Br`?
IC50 [1]: > 100 µM; IC50 (Vero): > 100 µM; EC50 [2]: > 100000 nM

How did the IC50 [1] turn out when `Nc1nc(O)c2ncn([C@@H]3CS[C@@H](CO)O3)c2n1` was run?
Its IC50 is > 100 µM.

And the IC50 (Vero)?
The IC50 was 63.6 µM.

What about the EC50 [2] of the same compound?
Its EC50 is 7620 nM.

With `OC[C@H]1O[C@@H](n2cnc3c(Cl)ncnc32)CS1` as the compound, how does the IC50 [1] read?
Its IC50 is > 100 µM.

What about the IC50 (Vero) of the same compound?
The IC50 was 46.5 µM.

What about the EC50 [2] of the same compound?
The EC50 was 480 nM.

For `Nc1ccn([C@@H]2CS[C@@H](CO)O2)c(=O)n1`, which IC50 [1] is on record?
The IC50 was > 100 µM.

What about the IC50 (Vero) of the same compound?
Its IC50 is > 100 µM.

And the EC50 [2]?
Its EC50 is > 100000 nM.

What does the source list for `Nc1ncnc2c1ncn2[C@H]1CS[C@@H](CO)O1`?
IC50 [1]: > 100 µM; IC50 (Vero): > 100 µM; EC50 [2]: 280 nM

Which results are given for `O=c1[nH]c(=O)n([C@@H]2CS[C@@H](CO)O2)cc1Cl`?
IC50 [1]: > 100 µM; IC50 (Vero): > 100 µM; EC50 [2]: > 100000 nM

Which results are given for `Nc1nc(=O)n([C@@H]2CS[C@@H](CO)O2)cc1F`?
IC50 [1]: > 100 µM; IC50 (Vero): > 100 µM; EC50 [2]: 77500 nM

Which results are given for `Nc1nc(=O)n([C@@H]2CS[C@@H](CO)O2)cc1Cl`?
IC50 [1]: > 100 µM; IC50 (Vero): 31.2 µM; EC50 [2]: > 100000 nM

Which results are given for `Nc1nc(F)nc2c1ncn2[C@H]1CS[C@@H](CO)O1`?
IC50 [1]: > 100 µM; IC50 (Vero): 5.6 µM; EC50 [2]: 2800 nM

How did the IC50 [1] turn out when `Cc1cn([C@H]2CS[C@@H](CO)O2)c(=O)nc1N` was run?
Its IC50 is > 100 µM.

What about the IC50 (Vero) of the same compound?
Its IC50 is > 100 µM.

What about the EC50 [2] of the same compound?
The EC50 was 172 nM.

`CNc1ncnc2c1ncn2[C@H]1CS[C@@H](CO)O1` was tested. Which IC50 [1] did it give?
The IC50 was > 100 µM.

And the IC50 (Vero)?
The IC50 was > 100 µM.

And the EC50 [2]?
The EC50 was 1100 nM.

For `OC[C@H]1O[C@H](n2cnc3c(Cl)ncnc32)CS1`, which IC50 [1] is on record?
The IC50 was > 100 µM.

What about the IC50 (Vero) of the same compound?
The IC50 was 86.1 µM.

What about the EC50 [2] of the same compound?
The EC50 was 2700 nM.

For `Nc1nc(=O)n([C@H]2CS[C@@H](CO)O2)cc1I`, which IC50 [1] is on record?
Its IC50 is > 100 µM.

And the IC50 (Vero)?
Its IC50 is > 100 µM.

What about the EC50 [2] of the same compound?
The EC50 was 1900 nM.

`Cc1cn([C@@H]2CS[C@@H](CO)O2)c(=O)nc1N` was tested. Which IC50 [1] did it give?
The IC50 was > 100 µM.

And the IC50 (Vero)?
Its IC50 is > 100 µM.

And the EC50 [2]?
Its EC50 is > 100000 nM.

With `Nc1ccn([C@H]2CO[C@@H](CO)O2)c(=O)n1` as the compound, how does the EC50 [2] read?
Its EC50 is 16 nM.
